Measured values: ChEMBL document CHEMBL1177709, “Molecular switch controlling the binding of anionic bile acid conjugates to human apical sodium-dependent bile acid transporter” (J Med Chem, 2010)

Target: T1, Ileal sodium/bile acid cotransporter (Homo sapiens, UniProt Q12908)
T1 sequence (Q12908 whole entry): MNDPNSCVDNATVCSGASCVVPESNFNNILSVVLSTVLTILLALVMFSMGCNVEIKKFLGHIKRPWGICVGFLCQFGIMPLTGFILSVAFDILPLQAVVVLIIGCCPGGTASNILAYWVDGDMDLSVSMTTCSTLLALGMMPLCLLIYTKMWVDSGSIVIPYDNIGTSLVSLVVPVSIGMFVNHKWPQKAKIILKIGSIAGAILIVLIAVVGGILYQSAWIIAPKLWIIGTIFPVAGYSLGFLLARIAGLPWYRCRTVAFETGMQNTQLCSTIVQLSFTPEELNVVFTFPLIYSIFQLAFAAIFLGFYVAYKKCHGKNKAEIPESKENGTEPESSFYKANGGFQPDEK
Assay: Inhibition of human ASBT expressed in MDCK cells assessed as inhibition of [3H]taurocholic acid uptake after 10 mins by liquid scintillation counting
Type: cell-based
Outline: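 Stably transfected hASBT-MDCK cells grown in DMEM with 10% FBS, penicillin/streptomycin and 1 mg/mL geneticin, seeded at 1.5 million/well, induced with 10mM sodium butyrate for 12-17 h before study on day 4. Cells washed with chilled sodium-free buffer, lysed in NaOH, neutralized, counted.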

| Ki | Structure (SMILES) |
| --- | --- |
| 1.91 µM | C[C@H](CCC(=O)N[C@@H](CCC(=O)Nc1ccc(Cl)cc1)C(=O)O)[C@H]1CC[C@H]2[C@@H]3[C@H](O)C[C@H]4C[C@H](O)CC[C@]4(C)[C@H]3CC[C@]12C |
| 2.02 µM | C[C@H](CCC(=O)N[C@@H](CCC(=O)Nc1ccc(C(F)(F)F)cc1)C(=O)O)[C@H]1CC[C@H]2[C@@H]3[C@H](O)C[C@H]4C[C@H](O)CC[C@]4(C)[C@H]3CC[C@]12C |
| 2.31 µM | C[C@H](CCC(=O)N[C@@H](CCC(=O)Nc1ccccc1F)C(=O)O)[C@H]1CC[C@H]2[C@@H]3[C@H](O)C[C@H]4C[C@H](O)CC[C@]4(C)[C@H]3CC[C@]12C |
| 1.25 µM | C[C@H](CCC(=O)N[C@@H](CCC(=O)Nc1cccc(F)c1)C(=O)O)[C@H]1CC[C@H]2[C@@H]3[C@H](O)C[C@H]4C[C@H](O)CC[C@]4(C)[C@H]3CC[C@]12C |
| 3.02 µM | C[C@H](CCC(=O)N[C@@H](CCC(=O)Nc1ccc(F)cc1)C(=O)O)[C@H]1CC[C@H]2[C@@H]3[C@H](O)C[C@H]4C[C@H](O)CC[C@]4(C)[C@H]3CC[C@]12C |
| 2.63 µM | Cc1ccccc1NC(=O)CC[C@H](NC(=O)CC[C@@H](C)[C@H]1CC[C@H]2[C@@H]3[C@H](O)C[C@H]4C[C@H](O)CC[C@]4(C)[C@H]3CC[C@]12C)C(=O)O |
| 0.889 µM | Cc1cccc(NC(=O)CC[C@H](NC(=O)CC[C@@H](C)[C@H]2CC[C@H]3[C@@H]4[C@H](O)C[C@H]5C[C@H](O)CC[C@]5(C)[C@H]4CC[C@]23C)C(=O)O)c1 |
| 3.2 µM | Cc1ccc(NC(=O)CC[C@H](NC(=O)CC[C@@H](C)[C@H]2CC[C@H]3[C@@H]4[C@H](O)C[C@H]5C[C@H](O)CC[C@]5(C)[C@H]4CC[C@]23C)C(=O)O)cc1 |
| 3.89 µM | COc1ccccc1NC(=O)CC[C@H](NC(=O)CC[C@@H](C)[C@H]1CC[C@H]2[C@@H]3[C@H](O)C[C@H]4C[C@H](O)CC[C@]4(C)[C@H]3CC[C@]12C)C(=O)O |
| 4.22 µM | COc1cccc(NC(=O)CC[C@H](NC(=O)CC[C@@H](C)[C@H]2CC[C@H]3[C@@H]4[C@H](O)C[C@H]5C[C@H](O)CC[C@]5(C)[C@H]4CC[C@]23C)C(=O)O)c1 |
| 6.09 µM | COc1ccc(NC(=O)CC[C@H](NC(=O)CC[C@@H](C)[C@H]2CC[C@H]3[C@@H]4[C@H](O)C[C@H]5C[C@H](O)CC[C@]5(C)[C@H]4CC[C@]23C)C(=O)O)cc1 |
| 3.93 µM | C[C@H](CCC(=O)N[C@@H](CCC(=O)Nc1ccccc1C(C)(C)C)C(=O)O)[C@H]1CC[C@H]2[C@@H]3[C@H](O)C[C@H]4C[C@H](O)CC[C@]4(C)[C@H]3CC[C@]12C |
| 0.587 µM | C[C@H](CCC(=O)N[C@@H](CCC(=O)Nc1cccc(C(C)(C)C)c1)C(=O)O)[C@H]1CC[C@H]2[C@@H]3[C@H](O)C[C@H]4C[C@H](O)CC[C@]4(C)[C@H]3CC[C@]12C |
| 0.275 µM | C[C@H](CCC(=O)N[C@@H](CCC(=O)Nc1ccc(C(C)(C)C)cc1)C(=O)O)[C@H]1CC[C@H]2[C@@H]3[C@H](O)C[C@H]4C[C@H](O)CC[C@]4(C)[C@H]3CC[C@]12C |
| 7.65 µM | COC(=O)c1cccc(NC(=O)CC[C@H](NC(=O)CC[C@@H](C)[C@H]2CC[C@H]3[C@@H]4[C@H](O)C[C@H]5C[C@H](O)CC[C@]5(C)[C@H]4CC[C@]23C)C(=O)O)c1 |
| 4.03 µM | COC(=O)c1ccc(NC(=O)CC[C@H](NC(=O)CC[C@@H](C)[C@H]2CC[C@H]3[C@@H]4[C@H](O)C[C@H]5C[C@H](O)CC[C@]5(C)[C@H]4CC[C@]23C)C(=O)O)cc1 |
| 2.64 µM | C[C@H](CCC(=O)N[C@@H](CCC(=O)Nc1ccccc1N)C(=O)O)[C@H]1CC[C@H]2[C@@H]3[C@H](O)C[C@H]4C[C@H](O)CC[C@]4(C)[C@H]3CC[C@]12C |
| 16.3 µM | C[C@H](CCC(=O)N[C@@H](CCC(=O)Nc1cccc(N)c1)C(=O)O)[C@H]1CC[C@H]2[C@@H]3[C@H](O)C[C@H]4C[C@H](O)CC[C@]4(C)[C@H]3CC[C@]12C |
| 15.9 µM | C[C@H](CCC(=O)N[C@@H](CCC(=O)Nc1ccc(N)cc1)C(=O)O)[C@H]1CC[C@H]2[C@@H]3[C@H](O)C[C@H]4C[C@H](O)CC[C@]4(C)[C@H]3CC[C@]12C |
| 3.16 µM | C[C@H](CCC(=O)N[C@@H](CCC(=O)Nc1ccc(F)cc1F)C(=O)O)[C@H]1CC[C@H]2[C@@H]3[C@H](O)C[C@H]4C[C@H](O)CC[C@]4(C)[C@H]3CC[C@]12C |
| 8.07 µM | Cc1cccc(C)c1NC(=O)CC[C@H](NC(=O)CC[C@@H](C)[C@H]1CC[C@H]2[C@@H]3[C@H](O)C[C@H]4C[C@H](O)CC[C@]4(C)[C@H]3CC[C@]12C)C(=O)O |
| 4.3 µM | Cc1cccc(NC(=O)CC[C@H](NC(=O)CC[C@@H](C)[C@H]2CC[C@H]3[C@@H]4[C@H](O)C[C@H]5C[C@H](O)CC[C@]5(C)[C@H]4CC[C@]23C)C(=O)O)c1C |
| 5.19 µM | COc1cc(NC(=O)CC[C@H](NC(=O)CC[C@@H](C)[C@H]2CC[C@H]3[C@@H]4[C@H](O)C[C@H]5C[C@H](O)CC[C@]5(C)[C@H]4CC[C@]23C)C(=O)O)cc(OC)c1 |
| 108 µM | C[C@H](CCC(=O)N[C@@H](CCC(=O)Nc1ccc(C(=O)O)cc1)C(=O)O)[C@H]1CC[C@H]2[C@@H]3[C@H](O)C[C@H]4C[C@H](O)CC[C@]4(C)[C@H]3CC[C@]12C |
| 126 µM | C[C@H](CCC(=O)N[C@@H](CCC(=O)NCc1cccc(C(=O)O)c1)C(=O)O)[C@H]1CC[C@H]2[C@@H]3[C@H](O)C[C@H]4C[C@H](O)CC[C@]4(C)[C@H]3CC[C@]12C |
| 5.26 µM | CC(CCC(=O)NC(CCC(=O)Nc1ccc(NC(=O)OC(C)(C)C)cc1)C(=O)O)C1CCC2C3C(O)CC4CC(O)CCC4(C)C3CCC12C (centres undefined) |
| 5.16 µM | CCOC(=O)c1ccc(NC(=O)CCC(NC(=O)CCC(C)C2CCC3C4C(O)CC5CC(O)CCC5(C)C4CCC23C)C(=O)O)cc1 (centres undefined) |
| 6.53 µM | CC(CCC(=O)NC(CCC(=O)Nc1cccc(NC(=O)OC(C)(C)C)c1)C(=O)O)C1CCC2C3C(O)CC4CC(O)CCC4(C)C3CCC12C (centres undefined) |

| Structure (SMILES) | Ki |
| --- | --- |
| COC(=O)c1ccccc1NC(=O)CC[C@H](NC(=O)CC[C@@H](C)[C@H]1CC[C@H]2[C@@H]3[C@H](O)C[C@H]4C[C@H](O)CC[C@]4(C)[C@H]3CC[C@]12C)C(=O)O | 2.3 µM |
| C[C@H](CCC(=O)N[C@@H](CCC(=O)Nc1ccccc1C(=O)O)C(=O)O)[C@H]1CC[C@H]2[C@@H]3[C@H](O)C[C@H]4C[C@H](O)CC[C@]4(C)[C@H]3CC[C@]12C | 40.4 µM |
| C[C@H](CCC(=O)N[C@@H](CCC(=O)Nc1cccc(C(=O)O)c1)C(=O)O)[C@H]1CC[C@H]2[C@@H]3[C@H](O)C[C@H]4C[C@H](O)CC[C@]4(C)[C@H]3CC[C@]12C | 35.9 µM |
| C[C@H](CCC(=O)N[C@@H](CCC(=O)NCc1ccc(C(=O)O)cc1)C(=O)O)[C@H]1CC[C@H]2[C@@H]3[C@H](O)C[C@H]4C[C@H](O)CC[C@]4(C)[C@H]3CC[C@]12C | 41 µM |
| C[C@H](CCC(=O)N[C@@H](CCC(=O)Nc1cccc(C(=O)O)c1)C(=O)OOCc1ccccc1)[C@H]1CC[C@H]2[C@@H]3[C@H](O)C[C@H]4C[C@H](O)CC[C@]4(C)[C@H]3CC[C@]12C | 2.24 µM |
| CCOC(=O)c1ccccc1NC(=O)CCC(NC(=O)CCC(C)C1CCC2C3C(O)CC4CC(O)CCC4(C)C3CCC12C)C(=O)O (centres undefined) | 1.15 µM |
